Experimental data from ChEMBL document CHEMBL4715822, “Structure-based lead optimization to improve antiviral potency and ADMET properties of phenyl-1H-pyrrole-carboxamide entry inhibitors targeted to HIV-1 gp120” (Eur J Med Chem, 2018).
≈ marks a conversion by molar mass, not a printed value.

Key:
[1] = system: Human immunodeficiency virus 1; assay: Antiviral activity against pseudovirus HIV-1 HXB-2 harboring Env S375H mutant infected in human U87.CD4.CXCR4 cells assessed as reduction in viral infection pretreated for 30 mins before viral infection and measured after 3 days by luciferase based assay; type: functional, cell-based, M:B_HXB2R
Method in brief: (§1)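 Pseudoviruses made in HEK293T by co-transfecting an Env-deleted backbone (pSG3Δenv or pNL4-3.Luc.R-.E-) with an HXB-2 Env plasmid carrying single or double substitutions; Env sequences confirmed by sequencing. Virus pretreated 30 min with graded compound, added to U87-CD4-CXCR4 cells (1 × 10⁴/well, plated overnight), incubated 3 days. Cells lysed, luciferase measured, IC50 calculated.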

[2] = Solubility in 5% DMSO at pH 7.4 at 500 uM incubated for 90 mins in shaker by spectrophotometry; type: physicochemical
Method in brief: (§2)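 DMSO stock diluted to 500 μM in universal aqueous buffer pH 7.4 with 2 or 5% DMSO final; quadruplicate, 90 min shaking at room temperature in filter plate, vacuum filtered; filtrate in 20% acetonitrile read by UV absorbance at six wavelengths. Filtrate/standard ratio binned as ~500, 100–500 or <100 μM.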

[3] = system: Human immunodeficiency virus 1; assay: Antiviral activity against pseudovirus HIV-1 HXB-2 harboring Env M434I mutant infected in human U87.CD4.CXCR4 cells assessed as reduction in viral infection pretreated for 30 mins before viral infection and measured after 3 days by luciferase based assay; type: functional, cell-based, M:B_HXB2R; method in brief: as §1
[4] = system: Human immunodeficiency virus 1; assay: Antiviral activity against HIV-1 ADA infected in human MOLT-4 cells assessed as reduction in viral transmission to TZM-bl cells incubated for 48 hrs by luciferase based assay; type: functional, organism-based; conditions: Human immunodeficiency virus 1, ADA, MOLT-4, 48 h
[5] = system: Human immunodeficiency virus 1; assay: Antiviral activity against clinical isolate HIV-1 Ru132 infected in human PBMC cells assessed as reduction in viral transmission to TZM-bl cells pretreated for 1 hr before viral transmission and further incubated for 48 hrs by luciferase based assay; type: functional, cell-based; conditions: Human immunodeficiency virus 1, Ru132, PBMC
Method in brief: (§3)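 PBMC from healthy HIV-negative donors infected with replication-competent virus in the presence of 30 μg/ml DEAE-dextran. On day 4 post-infection, cells washed free of virus and counted. 2 × 10⁴ infected PBMC/well pretreated with escalating compound for 1 h at 37 °C, then co-cultured 48 h with TZM-bl targets (10⁴/well, plated 24 h before). TZM-bl lysed, luciferase read, IC50 calculated.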

[6] = system: Human immunodeficiency virus 1; assay: Antiviral activity against clinical isolate HIV-1 93BR019 infected in human PBMC cells assessed as reduction in viral transmission to TZM-bl cells pretreated for 1 hr before viral transmission and further incubated for 48 hrs by luciferase based assay; type: functional, cell-based; conditions: Human immunodeficiency virus 1, 93BR019, PBMC
[7] = system: Human immunodeficiency virus 1; assay: Antiviral activity against pseudovirus HIV-1 HXB-2 harboring Env I424F mutant infected in human U87.CD4.CXCR4 cells assessed as reduction in viral infection pretreated for 30 mins before viral infection and measured after 3 days by luciferase based assay; type: functional, cell-based, M:B_HXB2R; method in brief: as §1
[8] = system: Human immunodeficiency virus 1; assay: Antiviral activity against Laboratory adapted HIV-1 BaL infected in human PBMC cells assessed as reduction in viral transmission to TZM-bl cells pretreated for 1 hr before viral transmission and further incubated for 48 hrs by luciferase based assay; type: functional, cell-based; conditions: Human immunodeficiency virus 1, BaL; method in brief: as §3
[9] = system: Human immunodeficiency virus 1; assay: Antiviral activity against clinical isolate HIV-1 93RW034 infected in human PBMC cells assessed as reduction in viral transmission to TZM-bl cells pretreated for 1 hr before viral transmission and further incubated for 48 hrs by luciferase based assay; type: functional, organism-based; conditions: Human immunodeficiency virus 1, 93RW034, PBMC
[10] = system: Human immunodeficiency virus 1; assay: Antiviral activity against Laboratory adapted HIV-1 89.6 infected in human PBMC cells assessed as reduction in viral transmission to TZM-bl cells pretreated for 1 hr before viral transmission and further incubated for 48 hrs by luciferase based assay; type: functional, cell-based; conditions: Human immunodeficiency virus 1, 89.6, PBMC
[11] = system: Human immunodeficiency virus 1; assay: Antiviral activity against pseudovirus HIV-1 HXB-2 harboring wild type Env infected in human U87.CD4.CXCR4 cells assessed as reduction in viral infection pretreated for 30 mins before viral infection and measured after 3 days by luciferase based assay; type: functional, cell-based; conditions: Human immunodeficiency virus 1, M:B_HXB2R
[12] = Solubility in 2 % DMSO at pH 7.4 at 500 uM incubated for 90 mins in shaker by spectrophotometry; type: physicochemical; method in brief: as §2
[13] = Apparent permeability across apical to basolateral side in human Caco2 cells incubated for 2 hrs by LC-MS/MS analysis; type: ADME, cell-based, Caco-2; conditions: caco-2, 2 h
Method in brief: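 Caco-2 monolayers grown three weeks to differentiate; compound in transport buffer pH 7.4 (glucose, 10 mM HEPES, HBSS) added apical (A-B) or basal (B-A) side, with or without 100 μM verapamil; 2 h incubation, both sides sampled. Lucifer yellow 100 μM on A side checks integrity (≤2% transport). Papp = (dQ/dt)/(C0 × A); efflux ratio = Papp(B→A)/Papp(A→B).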

[14] = system: Human immunodeficiency virus 1; assay: Antiviral activity against pseudovirus HIV-1 HXB-2 harboring Env N425K mutant infected in human U87.CD4.CXCR4 cells assessed as reduction in viral infection pretreated for 30 mins before viral infection and measured after 3 days by luciferase based assay; type: functional, cell-based, M:B_HXB2R; method in brief: as §1
[15] = system: Human immunodeficiency virus 1; assay: Antiviral activity against pseudovirus HIV-1 HXB-2 harboring Env L116P mutant infected in human U87.CD4.CXCR4 cells assessed as reduction in viral infection pretreated for 30 mins before viral infection and measured after 3 days by luciferase based assay; type: functional, cell-based, M:B_HXB2R; method in brief: as §1
[16] = system: Human immunodeficiency virus 1; assay: Antiviral activity against pseudovirus HIV-1 HXB-2 harboring Env S375Y mutant infected in human U87.CD4.CXCR4 cells assessed as reduction in viral infection pretreated for 30 mins before viral infection and measured after 3 days by luciferase based assay; type: functional, cell-based, M:B_HXB2R; method in brief: as §1
[17] = system: Human immunodeficiency virus 1; assay: Antiviral activity against Laboratory adapted HIV-1 LA1 infected in human PBMC cells assessed as reduction in viral transmission to TZM-bl cells pretreated for 1 hr before viral transmission and further incubated for 48 hrs by luciferase based assay; type: functional, organism-based; conditions: Human immunodeficiency virus 1, LA1, PBMC; method in brief: as §3
[18] = system: Human immunodeficiency virus 1; assay: Antiviral activity against pseudovirus HIV-1 HXB-2 harboring Env M475I mutant infected in human U87.CD4.CXCR4 cells assessed as reduction in viral infection pretreated for 30 mins before viral infection and measured after 3 days by luciferase based assay; type: functional, cell-based, M:B_HXB2R; method in brief: as §1
[19] = system: Human immunodeficiency virus 1; assay: Antiviral activity against clinical isolate HIV-1 93RW018 infected in human PBMC cells assessed as reduction in viral transmission to TZM-bl cells pretreated for 1 hr before viral transmission and further incubated for 48 hrs by luciferase based assay; type: functional, organism-based; conditions: Human immunodeficiency virus 1, 93RW018, PBMC
[20] = system: Human immunodeficiency virus 1; assay: Antiviral activity against pseudovirus HIV-1 HXB-2 harboring Env M434I/I595F double mutant infected in human U87.CD4.CXCR4 cells assessed as reduction in viral infection pretreated for 30 mins before viral infection and measured after 3 days by luciferase based assay; type: functional, cell-based, M:B_HXB2R; method in brief: as §1
[21] = system: Human immunodeficiency virus 1; assay: Antiviral activity against pseudovirus HIV-1 HXB-2 harboring Env F468L mutant infected in human U87.CD4.CXCR4 cells assessed as reduction in viral infection pretreated for 30 mins before viral infection and measured after 3 days by luciferase based assay; type: functional, cell-based, M:B_HXB2R; method in brief: as §1
[22] = system: Human immunodeficiency virus 1; assay: Antiviral activity against clinical isolate HIV-1 BCF01 infected in human PBMC cells assessed as reduction in viral transmission to TZM-bl cells pretreated for 1 hr before viral transmission and further incubated for 48 hrs by luciferase based assay; type: functional, cell-based; conditions: Human immunodeficiency virus 1, BCF01, PBMC; method in brief: as §3

With COc1cnc(-n2cnc(C)n2)c2[nH]cc(C(=O)C(=O)N3CCN(C(=O)c4ccccc4)CC3)c12 the IC50 [1] was > 1000 nM, the solubility kinetic at […], 500 µM [2] was 100 µM (≈ 47.3 µg/mL) and the IC50 [3] was 8 nM. It also gave an IC50 [4] of 400 nM, an IC50 [5] of 100 nM and an IC50 [6] of 100 nM. The IC50 [7] was > 1000 nM, the IC50 [8] was 100 nM and the IC50 [9] was 100 nM. For the same compound, the IC50 [10] was 100 nM, the IC50 [11] was 8 nM and the solubility kinetic at […], 500 µM [12] was < 100 µM. The Papp [13] was 9.27 10^-6 cm/s, the IC50 [14] was 8 nM and the IC50 [15] was > 1000 nM. The IC50 [16] was > 1000 nM, the IC50 [17] was 100 nM and the IC50 [18] was 50 nM. For the same compound, the IC50 [19] was 100 nM, the IC50 [20] was 8 nM and the IC50 [21] was 8 nM. For the same compound, the IC50 [22] was > 6000 nM.
